KCNQ1 act: potentiators or activators of KCNQ1 channel, primary screen, cell-based, thallium flux, high-throughput. B-score at 10 µM. actives 0.35% (n = 310,000). CHO-K1 KCNQ1, thallium flux FluxOR fluorescence; active compounds read high. Potassium voltage-gated channel subfamily KQT member 1 (Homo sapiens), P51787;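 active means fluorescence ratio B-score, a plate-corrected score, at least three library SD, with initial intensity B-score within 5 SD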
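Medium – assay buffer, equal DMSO in all wells · Material – CHO-K1 cell line with stable KCNQ1 potassium channel expression · Signal – kinetic FluxOR thallium fluorescence, 10-s 1-Hz baseline, 110-s post-stimulus read · Compound – single concentration per compound, DMSO matched to controls · Schedule – 37 °C overnight plating, 90-min dark dye load, 20-min compound pretreatment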
KCNK3 inh: human KCNK3 channel inhibitors, primary screen, CHO cells, FluxOR thallium flux, B-score; FluxOR fluorescence; active compounds read low; B-score at 10 µM; Potassium channel subfamily K member 3 (Homo sapiens), O14649; actives 0.84% (n = 340,000);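 active means B-score under library mean minus 4 SD, starting fluorescence ratio at most library mean plus 5 SD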;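 further: more negative B-score means stronger inhibition of thallium flux through KCNK3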
Kir21 block: inhibitors of mouse Kir2.1 inward-rectifier potassium channel; Inward rectifier potassium channel 2 (Mus musculus), P35561; HEK293-Kir2.1, FluxOR thallium flux fluorescence; active compounds read low; B-score at 10 µM; actives 0.85% (n = 310,000);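 active means fluorescence ratio B-score at or below minus 3 SD of library scores, with starting-brightness B-score within 2 SD, cut at about -4.2 in these data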;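 further: channel flux triggered by added potassium and thallium sulfate stimulus; B-score of peak minus minimum fluorescence over baseline after thallium stimulus; more negative B-score means stronger Kir2.1 block with less thallium influx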
KCNK9 block: KCNK9 potassium channel inhibitors, primary screen, HEK293 cells, thallium flux | FluxOR thallium flux fluorescence; active compounds read low | B-score at 10 µM | Potassium channel subfamily K member 9 (Homo sapiens), Q9NPC2 | actives 1.2% (n = 310,000);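 active means ratio B-score over 3 SD below the library mean, with starting fluorescence within 5 SD of its mean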;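 further: negative B-score means less thallium flux so channel inhibition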
KCNQ1 inh: inhibitors of human KCNQ1 channel, primary screen, cell-based, thallium flux, high-throughput; Potassium voltage-gated channel subfamily KQT member 1 (Homo sapiens), P51787; CHO-K1 KCNQ1, FluxOR thallium flux fluorescence; active compounds read high; B-score at 10 µM; actives 1.3% (n = 310,000);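 active means compounds whose thallium flux B-score, printed positive for inhibition, exceeds three library SD while starting fluorescence stays within three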;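 further: channel opened by potassium depolarization with thallium stimulus after 20 min compound exposure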
hERG rescue: hERG rescue from dofetilide block, primary screen, cell-based, CHO-hERG, FluxOR thallium flux, dofetilide IC70 | Voltage-gated inwardly rectifying potassium channel KCNH2 (Homo sapiens), Q12809 | dofetilide IC70 present | activation (rescue from dofetilide block), less the hit threshold, % at 10 µM | actives 0.51% (n = 310,000) | AID 1511, 2009;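 active means activation above the mean of controls blocked by dofetilide plus 5 SD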;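 further: thallium influx through hERG after potassium depolarization seen as dye fluorescence rise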
Target sequence (Q12809 whole entry, looked up): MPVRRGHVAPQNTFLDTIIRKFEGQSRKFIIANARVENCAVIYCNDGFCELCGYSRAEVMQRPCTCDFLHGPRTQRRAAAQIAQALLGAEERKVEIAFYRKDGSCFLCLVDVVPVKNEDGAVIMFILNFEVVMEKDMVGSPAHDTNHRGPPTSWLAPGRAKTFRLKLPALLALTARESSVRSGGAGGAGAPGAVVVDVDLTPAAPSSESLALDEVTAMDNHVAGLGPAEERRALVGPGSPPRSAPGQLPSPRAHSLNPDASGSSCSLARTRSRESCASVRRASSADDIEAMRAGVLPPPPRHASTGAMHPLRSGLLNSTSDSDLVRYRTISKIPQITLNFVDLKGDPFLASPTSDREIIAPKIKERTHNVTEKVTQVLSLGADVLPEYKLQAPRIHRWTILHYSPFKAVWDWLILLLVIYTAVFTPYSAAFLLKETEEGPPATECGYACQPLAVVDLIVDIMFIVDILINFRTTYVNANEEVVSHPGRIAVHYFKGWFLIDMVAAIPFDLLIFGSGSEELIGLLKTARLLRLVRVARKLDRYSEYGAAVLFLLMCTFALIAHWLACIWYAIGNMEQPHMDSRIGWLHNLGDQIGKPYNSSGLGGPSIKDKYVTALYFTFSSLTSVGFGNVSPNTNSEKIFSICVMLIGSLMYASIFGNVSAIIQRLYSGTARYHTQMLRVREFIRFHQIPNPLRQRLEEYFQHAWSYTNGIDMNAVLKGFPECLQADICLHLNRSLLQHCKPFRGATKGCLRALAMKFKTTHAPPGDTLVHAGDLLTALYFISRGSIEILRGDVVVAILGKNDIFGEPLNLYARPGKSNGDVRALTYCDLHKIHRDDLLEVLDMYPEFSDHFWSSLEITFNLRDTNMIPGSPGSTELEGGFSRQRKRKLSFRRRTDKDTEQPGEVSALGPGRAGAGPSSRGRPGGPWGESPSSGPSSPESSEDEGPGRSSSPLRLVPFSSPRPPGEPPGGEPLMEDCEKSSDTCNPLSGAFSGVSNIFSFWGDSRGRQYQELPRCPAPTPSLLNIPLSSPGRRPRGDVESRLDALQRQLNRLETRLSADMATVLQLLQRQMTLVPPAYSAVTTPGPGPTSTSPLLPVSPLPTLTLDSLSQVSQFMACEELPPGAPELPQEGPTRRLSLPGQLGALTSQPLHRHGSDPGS
KCNQ1 inh valid: KCNQ1 potassium channel inhibitors, confirmation, cell-based, Tl flux, duplicate | shares compounds with KCNQ1 inh | KCNQ1 cell line, FluxOR thallium flux fluorescence | inhibition, % at 10 µM | actives 93% (n = 1,600) | AID 588353, 2011;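 active means primary screen active, with duplicate mean exceeding buffer control mean plus 3 SD of buffer wells, cut at about 28% in these data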;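 further: 0% = buffer control ratio and 100% = XE991 inhibitor control ratio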
CHO Tl flux: thallium flux effects in parental CHO cells, counter-screen for KCNQ1 inhibitor project, cell-based, Tl flux; parental CHO-K1, FluxOR thallium flux fluorescence ratio; active compounds read low; zero means no signal rise above baseline; AID 588366, 2011; fluorescence ratio (Tl flux) at 10 µM; actives 21% (n = 1,600); shares compounds with KCNQ1 inh;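 active means mean of duplicate thallium-flux fluorescence ratios in parental host cells more than 5 SD below the buffer control mean, cut at about 0.38 in these data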;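 further: ratio is peak minus minimum fluorescence divided by baseline fluorescence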
KCNQ1 ephys val: KCNQ1 channel inhibitors, confirmation, orthogonal assay, cell-based, automated electrophysiology; shares compounds with KCNQ1 inh; AID 624120, 2012; calls only at 10 µM; KCNQ1-CHO cells, automated patch clamp current; actives 20% (n = 490);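 active means KCNQ1 current drop exceeding 3 SD of negative control wells, seen in both duplicate runs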;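 further: steady state current during a 2 s step from -80 to +40 mV; negative values mean current inhibition and positive values mean potentiation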
KCNQ2 inh: KCNQ2 channel inhibition, selectivity assay for KCNQ1 inhibitor project, cell-based; inhibition, % at 10 µM; AID 651746, 2012; actives 71% (n = 1,600); KCNQ2 cells, FluxOR thallium flux fluorescence; shares compounds with KCNQ1 inh;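 active means mean percent inhibition of the KCNQ2 thallium signal more than 5 SD above the buffer-only control wells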;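 further: KCNQ2 expressed in CHO cells; 0% = buffer control wells and 100% = XE-991 inhibitor control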
KCNQ1-KCNE1 inh: KCNQ1/KCNE1 channel inhibition, selectivity assay for KCNQ1 inhibitor project, CHO-K1 cells, thallium flux, FluxOR; FluxOR thallium flux fluorescence; actives 77% (n = 1,600); inhibition, % at 10 µM; shares compounds with KCNQ1 inh;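 active means mean percent inhibition of duplicate wells above the buffer-only control mean plus 3 SD of those controls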;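 further: 0% = buffer only wells and 100% = XE-991 inhibitor control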
* marks the source's active call; other numbers are inactive results. Only some compounds are listed: those with a hit (about 3.7% of all), similar ones and a draw of the others.

Screening CCC1CCCCN1C(=O)c1cc(COc2ccc3ncccc3c2)on1 (stereo not drawn) returned KCNQ1 act inactive, KCNK3 inh -9*, Kir21 block -1.5, KCNK9 block inactive, KCNQ1 inh 12*, hERG rescue -23, KCNQ1 inh valid 124*, CHO Tl flux 0.48, KCNQ2 inh 86%* and KCNQ1-KCNE1 inh 112%*.
`O=C(OCCN1C(=O)c2ccccc2C1=O)c1cc(S(=O)(=O)N2CCOCC2)ccc1F` gave KCNQ1 act inactive, KCNK3 inh inactive, Kir21 block -0.85, KCNK9 block inactive, KCNQ1 inh inactive and hERG rescue -9.
Cc1cc(NC(=O)CN(C)CCOc2ccccc2)ccc1Br was read as KCNQ1 act inactive, KCNK3 inh inactive, Kir21 block -0.07, KCNK9 block inactive, KCNQ1 inh inactive and hERG rescue -19.
Clc1cc(Br)ccc1OCCCNCc1ccccc1 was read as KCNQ1 act inactive, KCNK3 inh inactive, Kir21 block -10*, KCNK9 block inactive, KCNQ1 inh 7*, hERG rescue -11, KCNQ1 inh valid 68*, CHO Tl flux 0.47, KCNQ2 inh 90%* and KCNQ1-KCNE1 inh inactive.
Screening c1ccc(CC2CCN(c3ncnc4sccc34)CC2)cc1 returned KCNQ1 act inactive, KCNK3 inh inactive, Kir21 block 0.02, KCNK9 block inactive, KCNQ1 inh 8*, hERG rescue -32, KCNQ1 inh valid 136*, CHO Tl flux 0.33*, KCNQ2 inh 89%* and KCNQ1-KCNE1 inh 176%*.
CCN(CC)c1c([N+](=O)[O-])c(=O)n(CC)c2ccccc12 was read as KCNQ1 act inactive, KCNK3 inh inactive, Kir21 block -1.4, KCNK9 block inactive, KCNQ1 inh inactive and hERG rescue -3.
CC(C)CCN(C)C1CCN(S(=O)(=O)c2cccc(C(F)(F)F)c2)CC1 was read as KCNQ1 act inactive, KCNK3 inh inactive, Kir21 block 0.09, KCNK9 block inactive, KCNQ1 inh inactive and hERG rescue -7.
C=CCSc1nsc(NC(=O)Nc2ccc(F)cc2)n1 was read as KCNQ1 act inactive, KCNK3 inh inactive, Kir21 block -2, KCNK9 block inactive, KCNQ1 inh 14*, hERG rescue -11, KCNQ1 inh valid 64*, CHO Tl flux 0.51, KCNQ2 inh inactive and KCNQ1-KCNE1 inh inactive.
Cc1cccc(NC(=S)NCCSc2ccc(Cl)cc2)c1 was read as KCNQ1 act inactive, KCNK3 inh inactive, Kir21 block -0.28, KCNK9 block inactive, KCNQ1 inh 8*, hERG rescue -17, KCNQ1 inh valid 82*, CHO Tl flux 0.43, KCNQ2 inh 60%* and KCNQ1-KCNE1 inh 96%*.
`O=C(CSc1nnc(NC(=O)c2ccccc2F)s1)NC1CC1` gave KCNQ1 act inactive, KCNK3 inh inactive, Kir21 block -0.68, KCNK9 block inactive, KCNQ1 inh inactive and hERG rescue -4.
CC(=O)NC12CC3CC(C1)CC(C(=O)Nc1nc4ccc(F)cc4s1)(C3)C2 was read as KCNQ1 act inactive, KCNK3 inh inactive, Kir21 block 1.3, KCNK9 block inactive, KCNQ1 inh 7*, hERG rescue -20, KCNQ1 inh valid 92*, CHO Tl flux 0.49, KCNQ1 ephys val active, KCNQ2 inh 65%* and KCNQ1-KCNE1 inh 85%*.
Screening CCSc1nnc(-c2sc3nnc(-c4ccccc4)c(-c4ccccc4)c3c2N)o1 returned KCNQ1 act inactive, KCNK3 inh inactive, Kir21 block -0.63, KCNK9 block inactive, KCNQ1 inh 14*, hERG rescue -27, KCNQ1 inh valid active, CHO Tl flux 0.14*, KCNQ2 inh inactive and KCNQ1-KCNE1 inh inactive.
Cc1ccc(NC(=O)Nc2ccc(F)c(Cl)c2)cc1 was read as KCNQ1 act inactive, KCNK3 inh inactive, Kir21 block 0.41, KCNK9 block inactive, KCNQ1 inh 8*, hERG rescue -15, KCNQ1 inh valid 78*, CHO Tl flux 0.52, KCNQ2 inh inactive and KCNQ1-KCNE1 inh 44%*.
CSCCC(NC(=O)COc1cccc2ccccc12)C(=O)O (stereo not drawn) was read as KCNQ1 act inactive, KCNK3 inh inactive, Kir21 block -0.46, KCNK9 block inactive, KCNQ1 inh inactive and hERG rescue -2.
Screening Cc1ccc(Cn2c(=N)n(CC(O)COc3ccccc3)c3ccccc32)cc1 (stereo not drawn) returned KCNQ1 act inactive, KCNK3 inh inactive, Kir21 block -8.5*, KCNK9 block -7.6*, KCNQ1 inh 6*, hERG rescue -24, KCNQ1 inh valid 130*, CHO Tl flux 0.48, KCNQ1 ephys val inactive, KCNQ2 inh 68%* and KCNQ1-KCNE1 inh inactive.
Screening Cc1ccc(C2(CCNS(=O)(=O)c3ccc(C)cc3)CCOC(C(C)C)C2)cc1 (stereo not drawn) returned KCNQ1 act inactive, KCNK3 inh inactive, Kir21 block -0.37, KCNK9 block inactive, KCNQ1 inh 8*, hERG rescue -12, KCNQ1 inh valid 94*, CHO Tl flux 0.42, KCNQ1 ephys val inactive, KCNQ2 inh 83%* and KCNQ1-KCNE1 inh 98%*.
`c1ccc(Nc2nc(NCC3CCCO3)c3ccccc3n2)cc1` (stereo not drawn) gave KCNQ1 act inactive, KCNK3 inh -10*, Kir21 block -15*, KCNK9 block inactive, KCNQ1 inh 12*, hERG rescue -26, KCNQ1 inh valid 128*, CHO Tl flux 0.4, KCNQ1 ephys val active, KCNQ2 inh 116%* and KCNQ1-KCNE1 inh 150%*.

Screening results from PubChem BioAssay.
